KCNQ1 pot: potentiators or activators of human KCNQ1 potassium channel; P51787; CHO-K1 KCNQ1, thallium flux FluxOR fluorescence; active compounds read high; B-score at 10 µM; 0.35% of 310,000 active;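 active = fluorescence ratio B-score, a plate-corrected score, at least three library SD, with initial intensity B-score within 5 SD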
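Doses: Single concentration per compound, DMSO matched to controls | Test system: KCNQ1-transfected CHO-K1 cells | Timing: 90 min dye loading and 20 min compound exposure, both at room temperature | Measured by: Kinetic FluxOR thallium fluorescence, 10-s 1-Hz baseline, 110-s post-stimulus read | Medium: Assay buffer with matched DMSO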
Kir21 inh: Kir2.1 (mouse) channel inhibition. P35561. HEK293-Kir2.1, FluxOR thallium flux fluorescence; active compounds read low. B-score at 10 µM. 0.85% of 310,000 active;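 active = fluorescence ratio B-score at or below minus 3 SD of library scores, with starting-brightness B-score within 2 SD, cut at about -4.2 in these data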;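 also: channel flux triggered by added potassium and thallium sulfate stimulus; B-score of peak minus minimum fluorescence over baseline after thallium stimulus; more negative B-score means stronger Kir2.1 block with less thallium influx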
KCNQ1 block: human KCNQ1 channel inhibition. P51787. CHO-K1 KCNQ1, FluxOR thallium flux fluorescence; active compounds read high. B-score at 10 µM. 1.3% of 310,000 active;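 active = compounds whose thallium flux B-score, printed positive for inhibition, exceeds three library SD while starting fluorescence stays within three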;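 also: channel opened by potassium depolarization with thallium stimulus after 20 min compound exposure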
hERG protect: hERG (human) protection from proarrhythmic block | Q12809 | CHO-hERG, FluxOR thallium flux, dofetilide IC70 present | activation (rescue from dofetilide block), less the hit threshold, % at 10 µM | 0.51% of 310,000 active | AID 1511;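 active = activation above the mean of controls blocked by dofetilide plus 5 SD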;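 also: thallium influx through hERG after potassium depolarization seen as dye fluorescence rise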
Target sequence (Q12809 whole entry, looked up): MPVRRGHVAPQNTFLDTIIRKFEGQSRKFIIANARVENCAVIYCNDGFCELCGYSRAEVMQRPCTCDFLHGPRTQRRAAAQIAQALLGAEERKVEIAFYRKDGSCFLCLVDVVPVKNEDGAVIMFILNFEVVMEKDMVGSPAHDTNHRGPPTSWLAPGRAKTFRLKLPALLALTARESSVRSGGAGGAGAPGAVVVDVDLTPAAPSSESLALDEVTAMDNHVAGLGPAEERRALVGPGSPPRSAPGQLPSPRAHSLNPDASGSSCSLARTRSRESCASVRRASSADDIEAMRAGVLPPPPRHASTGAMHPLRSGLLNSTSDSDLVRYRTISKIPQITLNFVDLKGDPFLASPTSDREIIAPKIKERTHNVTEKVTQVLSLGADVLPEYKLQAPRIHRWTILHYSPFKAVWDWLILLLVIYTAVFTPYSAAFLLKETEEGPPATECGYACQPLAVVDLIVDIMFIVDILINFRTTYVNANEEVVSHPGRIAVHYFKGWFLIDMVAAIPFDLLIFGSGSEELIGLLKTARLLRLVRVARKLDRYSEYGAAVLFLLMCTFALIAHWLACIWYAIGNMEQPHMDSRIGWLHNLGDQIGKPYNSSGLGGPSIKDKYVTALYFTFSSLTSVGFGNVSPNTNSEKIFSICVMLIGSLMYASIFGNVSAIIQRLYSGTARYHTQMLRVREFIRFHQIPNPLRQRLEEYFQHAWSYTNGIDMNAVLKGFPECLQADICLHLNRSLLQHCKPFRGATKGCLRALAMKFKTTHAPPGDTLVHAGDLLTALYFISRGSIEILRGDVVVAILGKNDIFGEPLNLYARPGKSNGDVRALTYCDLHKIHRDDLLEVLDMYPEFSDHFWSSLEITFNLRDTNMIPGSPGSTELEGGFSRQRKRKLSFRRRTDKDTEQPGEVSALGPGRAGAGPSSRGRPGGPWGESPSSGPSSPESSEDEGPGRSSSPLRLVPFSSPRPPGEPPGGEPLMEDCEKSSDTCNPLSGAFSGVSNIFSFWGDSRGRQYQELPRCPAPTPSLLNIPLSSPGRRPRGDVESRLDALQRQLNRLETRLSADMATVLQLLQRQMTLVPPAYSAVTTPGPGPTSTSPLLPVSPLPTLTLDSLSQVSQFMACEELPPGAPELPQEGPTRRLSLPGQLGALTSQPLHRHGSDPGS
KCNK3 inh: human KCNK3 channel inhibition, primary screen. O14649. CHO-KCNK3 thallium flux, FluxOR fluorescence; active compounds read low. B-score at 10 µM. 0.84% of 340,000 active. AID 602410;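 active = B-score under library mean minus 4 SD, starting fluorescence ratio at most library mean plus 5 SD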;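 also: more negative B-score means stronger inhibition of thallium flux through KCNK3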
KCNK9 inh: human KCNK9 channel inhibition. Q9NPC2. HEK293 KCNK9, FluxOR thallium flux fluorescence; active compounds read low. B-score at 10 µM. 1.2% of 310,000 active;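 active = ratio B-score over 3 SD below the library mean, with starting fluorescence within 5 SD of its mean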;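 also: negative B-score means less thallium flux so channel inhibition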
KCNK9 block conf: confirmation of human KCNK9 potassium channel inhibitors; HEK293 KCNK9 cells, FluxOR thallium flux fluorescence; 43% of 4,900 active; inhibition, % at 10 µM; AID 492992; shares compounds with KCNK9 inh;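 active = thallium signal inhibited by more than 5 SD of the compound-free buffer control wells, on both duplicate plates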;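 also: 0% = assay buffer control wells without compound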
Kir21 sel: tests whether KCNK9 modulators also affect mouse Kir2.1; shares compounds with KCNK9 inh; Kir2.1 cells, FluxOR thallium flux fluorescence; inhibition, % at 10 µM; 4% of 4,900 active; AID 492993;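 active = thallium signal drop more than 5 SD beyond the mean of the no-compound control wells, seen in both duplicate plates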;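 also: signal is fluorescence rise after thallium addition divided by baseline fluorescence; plate controls were assay buffer only for no effect and full block by chlorpromazine control for full effect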
HEK293 Tl ctr: non-induced cell nonspecific activity of KCNK9 modulators | shares compounds with KCNK9 inh | 40% of 4,900 active | AID 492997 | inhibition, % at 10 µM | non-induced KCNK9-HEK293, FluxOR thallium flux;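 active = thallium signal drop beyond 5 SD of the untreated control mean, on both duplicate plates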;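 also: plate controls were buffer only IC0 wells for no effect and SID17386958 at its maximal inhibitory level for full effect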
* marks the source's active call; other numbers are inactive results; i = inactive; . = no result shown. A selection: hits, their analogues and other compounds. The true share with any hit is near 3.8%.

SMILES	KCNQ1 pot	Kir21 inh	KCNQ1 block	hERG protect	KCNK3 inh	KCNK9 inh	KCNK9 block conf	Kir21 sel	HEK293 Tl ctr
COC(=O)C1=C(C)NC(C)=C(C(=O)OC)C1c1ccc(OC(=O)c2oc3ccccc3c2C)c(OC)c1	i	2.2	i	-10	i	-9.6*	62%*	i	34%*
O=C(Cc1ccccc1)NC1CCN(Cc2ccccc2)CC1	i	0.96	i	-2	i	i	.	.	.
COc1ccc(NC(C#N)c2ccccc2OCc2ccccc2)cc1 (stereo not drawn)	i	0.28	i	-7	i	-8.3*	i	i	24%*
O=C(Nc1ccc(-c2ccc(N3CCCCC3)nn2)cc1)c1ccco1	i	2.3	i	-7	i	i	.	.	.
C=CCC1(CC=C)CCCN1C(=O)c1cc(COc2cccc(OC)c2)on1	i	-0.57	i	-5	i	i	i	i	i
COc1ccc(C(=O)NC(=S)N(C)Cc2ccccc2)cc1Br	i	1	i	-6	i	i	.	.	.
CCc1nnc(NS(=O)(=O)c2ccc(NCc3cc(Cl)ccc3O)cc2)s1	i	0.77	i	-12	i	i	i	i	i
COC(=O)CNC(c1ccccc1)c1cc(Br)ccc1N (stereo not drawn)	i	-0.55	i	-3	i	i	.	.	.
COc1ccc(-n2c(C)cc(C(=O)Cn3nc(C(=O)O)c4ccccc4c3=O)c2C)cc1	i	0.16	i	-7	i	i	i	i	i
CCOC(=O)CC(NCc1ccc(OC)c(OCC)c1)c1ccc(C)cc1 (stereo not drawn)	i	0.01	i	-8	i	i	i	i	i
O=C1N/C(=N/S(=O)(=O)Cc2ccccc2)S/C1=C/c1ccc2c(c1)OCO2	i	0.45	i	-21	i	i	i	i	i
CC(C)Cn1c(/C=N/Nc2nc3ccccc3[nH]2)nc2ccccc21	i	-1.5	11*	-4	i	i	27%*	i	i
CC(OC(=O)c1ccc2c(c1)S(=O)(=O)c1ccccc1C2=O)C(N)=O (stereo not drawn)	i	0.08	i	-6	i	i	.	.	.
COc1ccc(CCNC(=O)CCCOc2cc(=O)n(C)c3ccccc23)cc1OC	i	0.61	i	-9	i	i	.	.	.
COc1cccc(OCCNc2cc(Cl)ccc2[N+](=O)[O-])c1	i	-0.64	i	-20	i	-12*	54%*	i	34%*
CCCCCCCCCC(=O)N1c2ccccc2NC(=O)C1CC(=O)Nc1ccc(C(=O)O)cc1 (stereo not drawn)	i	0.91	i	-11	i	i	.	.	.
Cn1cc(CN2CCCC(CO)(Cc3ccccc3)C2)c2ccccc21 (stereo not drawn)	i	-1.7	i	-10	i	i	i	i	28%*
CN(Cc1ccccc1)c1ccc(C(CC(N)=O)NC(=O)c2ccccc2)cc1[N+](=O)[O-] (stereo not drawn)	i	1.1	i	-9	i	i	.	.	.
Cc1ccc(S[C@@H](CCN2CC[C@H](C)CCC2=O)c2ccccc2)cc1	i	-1.2	i	-7	i	-9.4*	66%*	i	34%*
CCOC(=O)[C@H]1[C@H]2COc3cc(OC)ccc3[C@@H]2N2C(=O)CN(C)C(=O)[C@@]12C	.	.	.	.	i	.	.	.	.
O=C(OCCN1CCN(C2=NS(=O)(=O)c3ccccc32)CC1)c1cccc(Br)c1	i	1.3	i	-12	i	i	.	.	.
CC1=CC(c2ccc(Cl)cc2)n2nc(NC(=O)c3ccccc3)nc2N1 (stereo not drawn)	i	-0.22	i	-14	i	i	.	.	.
CCCCOn1c(C)c(C(=O)OCC)c2c3nonc3ccc21	i	0.55	i	-11	i	-8.4*	33%*	i	32%*
C/C(=N\Nc1ncc(Cl)cc1Cl)c1ccccn1	i	-2.8	11*	-29	i	-10*	50%*	i	36%*
CCCCOC(=O)c1ccc(N/C(=N\S(=O)(=O)c2ccccc2)c2ccccc2)cc1	i	0.86	i	-8	i	-12*	52%*	i	37%*
SMILES	KCNQ1 pot	Kir21 inh	KCNQ1 block	hERG protect	KCNK3 inh	KCNK9 inh	KCNK9 block conf	Kir21 sel	HEK293 Tl ctr
Cc1ccc(NC2CCCN(C(=O)c3ccc4[nH]ccc4c3)C2)cc1C (stereo not drawn)	i	1.9	i	-6	i	i	i	i	i
Cc1ccc(/C=N/NC(=O)COc2ccc(Cl)c(C)c2)o1	i	0.14	i	-10	i	i	.	.	.
CCCn1c(-c2cccs2)nc2ccccc21	i	-0.43	i	-8	i	i	.	.	.
C=CCCC(=O)Nc1nc(C)c(-c2csc(Nc3cc(OC)ccc3OC)n2)s1	i	1.3	i	-4	i	-8.7*	56%*	i	28%*
CN(C)CC(O)COc1cccc(OCC(O)CN(C)C)c1 (stereo not drawn)	i	-0.19	i	-5	i	i	.	.	.
O=C(COC(=O)C1CC(=O)N(Cc2ccccc2)C1)Nc1cccc([N+](=O)[O-])c1 (stereo not drawn)	.	.	.	.	i	.	.	.	.
CCOC(=O)C1=C(N)Oc2ccc3ccccc3c2C1c1cccnc1 (stereo not drawn)	i	0.05	i	-6	i	i	.	.	.
O=C1OC[C@H]2CCCN2C(=O)[C@@H](CC(=O)N(CCO)Cc2ccccc2)C/C=C\C[C@@H]1Cc1ccc(F)cc1	.	.	.	.	i	.	.	.	.
CN(C)CC/C=C1/c2cc(F)ccc2CSc2ccc(F)cc21	i	-2.4	i	-11	i	i	.	.	.
Cn1nnnc1SCC(=O)NC1CCCC1	i	0.19	i	-11	i	i	.	.	.
COc1ccccc1/C=C/CN1CCC(n2nccc2NC(=O)C2CC2)CC1	i	0.99	i	-8	i	i	.	.	.
O=C1NN(c2ccccc2)C(=O)/C1=C/c1ccc(Sc2cccc3ccccc23)o1	i	-0.02	i	-10	i	i	i	i	i
